Data set [1] in a line: folding enthalpy; higher = less favourable; fluorescence melt of hairpins on a sequencing array, two-state fit. The note with it: sodium 0.088 M. Put shortly: (§1)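 On a sequenced MiSeq flow cell, library hairpins with annealed Cy3 and quencher oligos were imaged for Cy3 fluorescence in 2.5 °C steps up to 60 °C, in 50 mM Na-HEPES pH 8.0, 25 mM NaCl. Normalisation used pre-quench Cy3 and control constructs. Bootstrapped two-state fits gave melting temperature and folding enthalpy, combined by inverse variance across four replicates and with fitted temperatures raised by 9.35 °C to match UV melts.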

Data set [2] is described as follows: melting temperature; fluorescence melt of hairpins on a sequencing array, two-state fit, raised by 9.35 °C to match UV melts. Particulars: sodium 0.088 M. Put shortly:
as §1

The record followed here is the array DNA melting data of Ke et al. (doi:10.1101/2024.01.08.574731).

In the case of GACGAGGGAAACCCCGTC ((((.((....)).)))), the folding enthalpy in data set [1] was -31.4 kcal/mol. Moreover, the Tm in data set [2] came to 51 °C.

In the case of GACGATGCGAAAGCAGTC (((..(((....)))))), the folding enthalpy in data set [1] was -16.9 kcal/mol. Besides, the Tm in data set [2] is 44 °C.

GACGATGGAAACATTGTC (((.(((....))).))): in data set [1], the folding enthalpy was -35.2 kcal/mol. The Tm in data set [2] came to 47.1 °C.

On to GACGATGGAAACGTCGTC (((((.(....).))))), for which, in data set [1], the folding enthalpy is -35.1 kcal/mol. Also, the Tm in data set [2] came out at 54.5 °C.

With GACGCAGGAAACCGCATC ((.((.(....).)).)), the folding enthalpy in data set [1] was -12.4 kcal/mol. Moreover, in data set [2], the Tm is 28.5 °C.

With GACGCCCGAAAGGGAGTC (((.(((....))).))), the folding enthalpy in data set [1] was -32.8 kcal/mol. In addition, the Tm in data set [2] was 66.7 °C.

For GACGCCGAAAGGCCTGTC ((((((....)))..))), in data set [1], the folding enthalpy is -13.5 kcal/mol. Moreover, the Tm in data set [2] was determined as 35.1 °C.

Turning to GACGCCGAAAGGCTAGTC ((((((....)))..))), the folding enthalpy in data set [1] was -18.1 kcal/mol. The Tm in data set [2] was found to be 46.8 °C.

Regarding GACGCCGAAAGGCTCGTC ((((((....)))..))), the folding enthalpy in data set [1] was -14.5 kcal/mol. Besides, the Tm in data set [2] came to 50 °C.

For GACGCCGGAAACGACGCC (.((.((....)).)).), in data set [1], the folding enthalpy is -21.7 kcal/mol. For the same sequence, in data set [2], the Tm came out at 39.7 °C.

For GACGCGCCGAAAGGCGTC (((..(((....)))))), the folding enthalpy in data set [1] was -6.51 kcal/mol. The Tm in data set [2] turned out to be 37.7 °C.

Consider GACGCGCGAAAGCGGTC (((.(((....)))))), for which the folding enthalpy in data set [1] is -14 kcal/mol. Further, the Tm in data set [2] worked out at 55 °C.

As to GACGCTGCGAAAGCAGTC (((..(((....)))))), the folding enthalpy in data set [1] was -8.26 kcal/mol. Also, the Tm in data set [2] came to 37.2 °C.

In the case of GACGCTGGAAACAGCACC (..((((....))))..), the folding enthalpy in data set [1] is -11.1 kcal/mol. Besides, the Tm in data set [2] worked out at 30 °C.

On to GACGCTGGAAACGGCGTC (((((.(....).))))), for which the folding enthalpy in data set [1] is -44.2 kcal/mol. Also, the Tm in data set [2] worked out at 64.9 °C.

For GACGGAACGAAAGTTGTC (((..(((....)))))), the folding enthalpy in data set [1] was -19.2 kcal/mol. Further, the Tm in data set [2] is 30.7 °C.

GACGGACGAAAGTCGTC (((.(((....)))))): the folding enthalpy in data set [1] was -27.3 kcal/mol. In addition, the Tm in data set [2] turned out to be 55.6 °C.

With GACGGACGAAAGTCTGTC (((.(((....))).))), in data set [1], the folding enthalpy is -35.3 kcal/mol. For the same sequence, in data set [2], the Tm stood at 60.5 °C.

In the case of GACGGCCGAAAGGCGTC (((.(((....)))))), in data set [1], the folding enthalpy was -20.6 kcal/mol. The Tm in data set [2] came to 64.8 °C.

With GACGGCGAAAGCCCCGTC ((((((....)))..))), the folding enthalpy in data set [1] is -15.8 kcal/mol. The Tm in data set [2] was 42.8 °C.

With GACGGCGAAAGCCTGGTC ((((((....)))..))), the folding enthalpy in data set [1] is -15.1 kcal/mol. In addition, the Tm in data set [2] was determined as 49.9 °C.

Consider GACGGCGGAAACGCCACC (..((((....))))..), for which the folding enthalpy in data set [1] is -9.98 kcal/mol. Besides, in data set [2], the Tm stood at 26.9 °C.

As to GACGGGACGAAAGTCGTC (((..(((....)))))), the folding enthalpy in data set [1] was -17.1 kcal/mol. For the same sequence, the Tm in data set [2] came to 45.8 °C.

Regarding GACGGGGGAAACTCCGTC (((((.(....).))))), the folding enthalpy in data set [1] was -37.9 kcal/mol. For the same sequence, in data set [2], the Tm was found to be 58.1 °C.

On to GACGGTGGAAACATCGTC ((((.((....)).)))), for which the folding enthalpy in data set [1] was -43.6 kcal/mol. Moreover, the Tm in data set [2] was found to be 53.7 °C.

GACGTAGGAAACCACGTC (((((.(....).))))): the folding enthalpy in data set [1] is -29.5 kcal/mol. Also, the Tm in data set [2] stood at 47.2 °C.

In the case of GACGTAGGAAACTACACC (..((((....))))..), in data set [1], the folding enthalpy is -10.2 kcal/mol. In addition, the Tm in data set [2] was determined as 25.2 °C.

As for GACGTAGGAAACTATGTC (((.(((....))).))), the folding enthalpy in data set [1] was -30 kcal/mol. Besides, the Tm in data set [2] turned out to be 43.9 °C.

Regarding GACGTAGGAAACTGTGTC (((..((....))..))), in data set [1], the folding enthalpy is -9.59 kcal/mol. In addition, the Tm in data set [2] was 25.7 °C.

As to GACGTCCCGAAAGGGGTC (((..(((....)))))), the folding enthalpy in data set [1] was -10.9 kcal/mol. Also, in data set [2], the Tm amounted to 39.9 °C.

Consider GACGTCCGAAAGGAGTC (((.(((....)))))), for which the folding enthalpy in data set [1] is -24 kcal/mol. Also, in data set [2], the Tm is 49 °C.

Consider GACGTCGCGAAAGCGGTC (((..(((....)))))), for which the folding enthalpy in data set [1] was -11.5 kcal/mol. Also, the Tm in data set [2] was 39.3 °C.

Turning to GACGTCGGAAACGACATC ((.((((....)))).)), in data set [1], the folding enthalpy is -12.7 kcal/mol. Further, the Tm in data set [2] came to 37.2 °C.

Consider GACGTCGGAAACGGCGTC ((((.((....)).)))), for which, in data set [1], the folding enthalpy is -46.9 kcal/mol. In data set [2], the Tm is 62.3 °C.

On to GACGTGCGAAAGCATGTC (((.(((....))).))), for which the folding enthalpy in data set [1] is -35.2 kcal/mol. Also, in data set [2], the Tm stood at 65.1 °C.

Turning to GACGTGGCGAAAGCCGTC (((..(((....)))))), the folding enthalpy in data set [1] is -16.5 kcal/mol. In data set [2], the Tm worked out at 50.4 °C.

Take GACGTGGGAAACTGCGTC ((((..(....)..)))): the folding enthalpy in data set [1] was -24.6 kcal/mol. For the same sequence, the Tm in data set [2] came to 47.6 °C.

In the case of GACGTTGGAAACAACATC ((.((((....)))).)), the folding enthalpy in data set [1] is -16.8 kcal/mol. Also, in data set [2], the Tm was found to be 32.4 °C.

Consider GACGTTGGAAACGACGTC (((((.(....).))))), for which, in data set [1], the folding enthalpy was -35.1 kcal/mol. The Tm in data set [2] turned out to be 55.8 °C.

Take GACTAACGAAAGTTGGTC (((.(((....))).))): the folding enthalpy in data set [1] was -40.4 kcal/mol. In addition, the Tm in data set [2] is 51.3 °C.

Regarding GACTAAGGAAACTTAGTC (((((((....))))))), the folding enthalpy in data set [1] is -35.1 kcal/mol. For the same sequence, in data set [2], the Tm stood at 52.5 °C.

As for GACTAAGGAAACTTGGTC (((.(((....))).))), the folding enthalpy in data set [1] is -30.1 kcal/mol. Also, in data set [2], the Tm was 39.3 °C.

Take GACTACCGAAAGGTGTC (((.(((....)))))): the folding enthalpy in data set [1] is -21.6 kcal/mol. Also, the Tm in data set [2] came to 49.6 °C.

On to GACTACGAAAGTAATGTC ((((((....)))..))), for which the folding enthalpy in data set [1] was -15.7 kcal/mol. Also, the Tm in data set [2] was 34.3 °C.

In the case of GACTACGAAAGTAGCGTC ((((((....)))..))), the folding enthalpy in data set [1] was -12.7 kcal/mol. Also, the Tm in data set [2] was found to be 43.8 °C.

Turning to GACTAGCGAAAGCTCGTC (((.(((....))).))), in data set [1], the folding enthalpy is -19.1 kcal/mol. Further, the Tm in data set [2] amounted to 48 °C.

For the sequence GACTAGCGAAAGCTGTC (((.(((....)))))), the folding enthalpy in data set [1] was -19.6 kcal/mol. Moreover, the Tm in data set [2] turned out to be 50.3 °C.

In the case of GACTAGGAAACTAGTC ((((((....)))))), the folding enthalpy in data set [1] was -34 kcal/mol. Further, the Tm in data set [2] stood at 50.8 °C.

For the sequence GACTCACGAAAGTGCGTC (((.(((....))).))), in data set [1], the folding enthalpy is -32.8 kcal/mol. The Tm in data set [2] came out at 50.6 °C.

Consider GACTCAGGAAACCGAGTC (((((.(....).))))), for which the folding enthalpy in data set [1] was -29.8 kcal/mol. For the same sequence, in data set [2], the Tm was 46.2 °C.

For GACTCCCCGAAAGGGGTC (((..(((....)))))), the folding enthalpy in data set [1] is -7.79 kcal/mol. Besides, the Tm in data set [2] amounted to 31.4 °C.

For GACTCCCGAAAGGGGGTC (((.(((....))).))), the folding enthalpy in data set [1] is -33.4 kcal/mol. Also, in data set [2], the Tm stood at 63.7 °C.

Turning to GACTCCGAAAGGACTGTC ((((((....)))..))), the folding enthalpy in data set [1] is -15.7 kcal/mol. The Tm in data set [2] is 32.7 °C.

In the case of GACTCCGAAAGGAGCGTC ((((((....)))..))), the folding enthalpy in data set [1] is -13.4 kcal/mol. For the same sequence, the Tm in data set [2] turned out to be 49.9 °C.
